Assay results from ChEMBL document CHEMBL1121581, “4-Piperazinyl-10H-thieno[2,3-b][1,5]benzodiazepines as potential neuroleptics” (J Med Chem, 1980).

Assays:
Mus musculus = assay: Hypothermia in mice after peroral administration; type: functional
[1] = Lethal dose in mice after perorla administration; type: toxicity, organism-based; settings: mouse, in vivo, po
Rattus norvegicus [2] = assay: Compound was assessed for its ability to produce catalepsy in rats; Dose administered perorally is 8 mg/kg; Group score is 4-7; type: functional; settings: route oral
Summary of the method: (§1)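 Groups of eight Lilly Wistar rats (180–190 g) were dosed orally, then checked at 0.5, 1, 1.5, 2, 3, 4 and 5 h. Front paws were placed on a 1.5-cm rod 7 cm above the table, and hold time was recorded up to 20 min. Each rat was scored 0–5 and its maximum scores were summed per group (maximum 40), then graded 0–4.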

Rattus norvegicus [3] = assay: Compound was assessed for its ability to block a conditioned avoidance response; Dose administered perorally is 8 mg/kg; 31-50%block; type: functional; settings: route oral
Summary of the method: (§2)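 Lilly Wistar rats (120–130 g) trained in a shuttle box to cross on a 5-s buzzer, with mild shock if no response within 1 s of buzzer end. Only rats with a high conditioned response were used. Groups of five were dosed orally 1 h 50 min before the session, then habituated 10 min and tested 20 min. Shocks were scored as % of stimuli and graded 0–5.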

Rattus norvegicus [4] = assay: Ability to block a conditioned avoidance response; Dose administered perorally is 50 mg/kg.; type: functional; settings: route oral; summary of the method: as §2
Rattus norvegicus [5] = assay: Compound was assessed for its ability to block a conditioned avoidance response; Dose administered perorally is 25 mg/kg; no significant effect (0-25%block); type: functional; settings: route oral; summary of the method: as §2
Rattus norvegicus [6] = assay: Compound was assessed for its ability to block a conditioned avoidance response; Dose administered perorally is 10 mg/kg; no significant effect (0-25%block); type: functional; settings: route oral; summary of the method: as §2
Rattus norvegicus [7] = assay: Compound was assessed for its ability to block a conditioned avoidance response; Dose administered perorally is 20 mg/kg; 76-99%block; type: functional; settings: route oral; summary of the method: as §2
Rattus norvegicus [8] = assay: Compound was assessed for its ability to produce catalepsy in rats; Dose administered perorally is 20 mg/kg; Group score is 8-15; type: functional; settings: route oral; summary of the method: as §1
Rattus norvegicus [9] = assay: Compound was assessed for its ability to produce catalepsy in rats; Dose administered perorally is 50 mg/kg; Group score is 0-3; type: functional; settings: route oral; summary of the method: as §1
Rattus norvegicus [10] = assay: Compound was assessed for its ability to block a conditioned avoidance response; Dose administered perorally is 50 mg/kg; 26-30%block; type: functional; settings: route oral; summary of the method: as §2
Rattus norvegicus [11] = assay: Compound was assessed for its ability to block a conditioned avoidance response; Dose administered intraperitoneally is 50 mg/kg; no significant effect (0-25%block); type: functional; settings: route intraperitoneal
Rattus norvegicus [12] = assay: Compound was assessed for its ability to block a conditioned avoidance response; Dose administered perorally is 10 mg/kg; 51-75%block; type: functional; settings: route oral; summary of the method: as §2
Rattus norvegicus [13] = assay: Compound was assessed for its ability to produce catalepsy in rats; Dose administered perorally is 25 mg/kg; Group score is 16-30; type: functional; settings: route oral; summary of the method: as §1
Rattus norvegicus [14] = assay: Compound was assessed for its ability to produce catalepsy in rats; Dose administered perorally is 50 mg/kg; Group score is 4-7; type: functional; settings: route oral; summary of the method: as §1
Rattus norvegicus [15] = assay: Compound was assessed for its ability to block a conditioned avoidance response; Dose administered perorally is 50 mg/kg; 76-99%block; type: functional; settings: route oral; summary of the method: as §2
Rattus norvegicus [16] = assay: Compound was assessed for its ability to block a conditioned avoidance response; Dose administered perorally is 2.5 mg/kg; 31-50%block; type: functional; settings: route oral; summary of the method: as §2
Rattus norvegicus [17] = assay: Compound was assessed for its ability to produce catalepsy in rats; Dose administered perorally is 2.5 mg/kg; Group score is 31-40; type: functional; settings: route oral; summary of the method: as §1

Row | Structure (SMILES) | EDmin (Mus musculus) [mg/kg] | LD50 [1] [mg/kg] | Activity (Rattus norvegicus [4]) | also measured
1 | CCc1cc2c(s1)Nc1ccc(Cl)cc1N=C2N1CCN(C)CC1 | 6.25 | 50 |  | Activity (Rattus norvegicus [2]): 1; Activity (Rattus norvegicus [3]): 2
2 | CN1CCN(C2=Nc3cc(F)ccc3Nc3sc4c(c32)CCCC4)CC1 | 100 | > 400 | 0 | 
3 | Cc1csc2c1C(N1CCN(C)CC1)=Nc1cc(F)ccc1N2 | 25 | > 200 |  | Activity (Rattus norvegicus [5]): 0
4 | CCCN1CCN(C2=Nc3cc(F)ccc3Nc3sc(CC)cc32)CC1 | 6.25 | > 100 |  | Activity (Rattus norvegicus [6]): 0
5 | CCc1cc2c(s1)Nc1ccc(S(=O)(=O)N(C)C)cc1N=C2N1CCN(C)CC1 | >800 | > 800 | 0 | 
6 | CCc1cc2c(s1)Nc1ccc(Cl)cc1C(N1CCN(C)CC1)=N2 | 50 | > 100 | 0 | 
7 | CCc1cc2c(s1)Nc1ccccc1N=C2N1CCN(CCO)CC1 | 25 | > 400 |  | Activity (Rattus norvegicus [7]): 4; Activity (Rattus norvegicus [8]): 2
8 | CCc1cc2c(s1)Nc1ccccc1N=C2N1CCNCC1 | 100 | 800 | 0 | 
9 | OCCN1CCN(CC/C=C2\c3ccccc3Sc3ccc(C(F)(F)F)cc32)CC1 [E-FLUPENTIXOL] | >400 | > 400 |  | Activity (Rattus norvegicus [9]): 0; Activity (Rattus norvegicus [10]): 1
10 | CCc1cc2c(s1)Nc1ccc(F)cc1N=C2NCCN1CCOCC1 | 200 | 400 |  | Activity (Rattus norvegicus [11]): 0
11 | CCc1cc2c(s1)Nc1ccc(F)cc1N=C2N1CCCCC1 | 12.5 | > 200 | 0 | 
12 | CCOC(=O)N1CCN(C2=Nc3cc(F)ccc3Nc3sc(CC)cc32)CC1 | 100 | > 800 | 0 | Activity (Rattus norvegicus [9]): 0
13 | CCc1cc2c(s1)Nc1cc(F)c(F)cc1N=C2N1CCN(C)CC1 | 6.25 | 300 |  | Activity (Rattus norvegicus [12]): 3; Activity (Rattus norvegicus [13]): 3
14 | CC(O)c1cc2c(s1)Nc1ccc(F)cc1N=C2N1CCN(C)CC1 (centres undefined) | 25 | > 400 |  | Activity (Rattus norvegicus [14]): 1; Activity (Rattus norvegicus [15]): 4
15 | CCCCCCc1cc2c(s1)Nc1ccc(F)cc1N=C2N1CCN(C)CC1 | 100 | > 400 | 0 | 
16 | CCc1cc2c(s1)Nc1ccc(F)cc1N=C2NCCN1CCN(c2ccccc2)CC1 | >400 | > 800 | 0 | Activity (Rattus norvegicus [9]): 0
17 | CCCN1CCN(C2=Nc3ccccc3Nc3sc(CC)cc32)CC1 | 25 | > 200 |  | Activity (Rattus norvegicus [6]): 0; Activity (Rattus norvegicus [8]): 2
18 | CCc1cc2c(s1)Nc1ccc(F)cc1N=C2N1CCN(c2cccc(Cl)c2)CC1 | >400 | > 400 |  | Activity (Rattus norvegicus [11]): 0
19 | CCc1cc2c(s1)Nc1ccc(F)cc1N=C2N1CCN(C)CC1.O=C(O)/C=C\C(=O)O | 6.25 | 200 |  | Activity (Rattus norvegicus [2]): 1; Activity (Rattus norvegicus [3]): 2
20 | CCc1cc2c(s1)Nc1ccccc1C(N1CCN(C)CC1)=N2 | 100 | > 200 |  | Activity (Rattus norvegicus [5]): 0
21 | CCc1cc2c(s1)Nc1ccc([N+](=O)[O-])cc1N=C2N1CCN(C)CC1 | 50 | > 400 |  | Activity (Rattus norvegicus [5]): 0
22 | Cc1cc2c(s1)Nc1ccc(F)cc1N=C2N1CCNCC1 | 100 | 400 |  | Activity (Rattus norvegicus [10]): 1
23 | OCCN1CCN(CC/C=C2/c3ccccc3Sc3ccc(C(F)(F)F)cc32)CC1 [Z-FLUPENTIXOL] | 3 | 300 |  | Activity (Rattus norvegicus [16]): 2; Activity (Rattus norvegicus [17]): 4
